According to ChEMBL document CHEMBL1151895, “Discovery, synthesis, and biological evaluation of piperidinol analogs with anti-tuberculosis activity” (Bioorg Med Chem, 2009):
≈ marks a conversion by molar mass, not a printed value.

Key:
[1] = Therapeutic index, CC50 for african green monkey Vero cells to MIC for Mycobacterium tuberculosis H37Rv; type: cell-based
[2] = Cytotoxicity against african green monkey Vero cells after 72 hrs by alamar blue assay; type: cell-based; details: chlorocebus sabaeus, read-out: LD50
How it was run: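 Vero cells grown in phenol-free L15 medium with glutamine, penicillin-streptomycin and 10% bovine calf serum at 37°C. Compounds tested by microplate dilution for 72 h at 37°C. alamarBlue then added and plates incubated overnight at 37°C. Drug LD50 determined.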

[3] = system: Mycobacterium tuberculosis; assay: Antimicrobial activity against Mycobacterium tuberculosis H37Rv after 9 to 12 days by CLSI microbroth dilution technique; type: functional
How it was run: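 M. tuberculosis H37Rv grown in Middlebrook 7H9 with 10% OADC to OD600 0.4–0.6, frozen in aliquots of known CFU/mL. Compounds serially diluted in DMSO, added to 7H9 medium; 2×10^4 bacteria per well. Incubated at 37 °C for […]. MIC90 read visually as concentration inhibiting 90% of growth. Isoniazid control run in each experiment.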

Mus musculus = assay: Toxicity in mouse assessed as death at 50 to 100 mg/kg; type: organism-based; set-up: dose 50-100 mg/kg; details: in vivo

Row | Structure (SMILES) | selectivity ratio [1] | CC50 at 72 h [2] [µg/mL] | MIC [3] [µg/mL] | Activity (Mus musculus)
1 | O[C@@H](CSc1ccccc1)CN1CCC(O)(c2ccc(Cl)c(C(F)(F)F)c2)CC1 | 4.4 | 37.1 (≈ 83.2 µM) | 8.3 (≈ 18.6 µM) | 
2 | Cc1cccc(C)c1OC[C@@H](O)CN1CCC(O)(c2ccc(Cl)c(C(F)(F)F)c2)CC1 | 4.1 | 19 (≈ 41.5 µM) | 4.7 (≈ 10.3 µM) | 
3 | O[C@H](CSc1ccccc1)CN1CCC(O)(c2ccc(Cl)c(C(F)(F)F)c2)CC1 | 6.8 | 35.7 (≈ 80.1 µM) | 5.2 (≈ 11.7 µM) | 
4 | O[C@H](COc1ccccc1)CN1CCC(O)(c2ccc(Cl)c(C(F)(F)F)c2)CC1 | 4.2 | 34.9 (≈ 81.2 µM) | 8.3 (≈ 19.3 µM) | 
5 | O[C@@H](COc1ccccc1)CN1CCC(O)(c2ccc(Cl)c(C(F)(F)F)c2)CC1 | 1.5 | 27.7 (≈ 64.4 µM) | 18.8 (≈ 43.7 µM) | 
6 | N#CC1(c2ccccc2)CCN(C[C@@H](O)COc2ccc(Cl)cc2)CC1 |  |  | 25 (≈ 67.4 µM) | 
7 | Cc1cccc(C)c1OC[C@H](O)CN1CCC(O)(c2ccc(Cl)c(C(F)(F)F)c2)CC1 | 3.3 | 19.3 (≈ 42.1 µM) | 5.9 (≈ 12.9 µM) | 
8 | O[C@H](COc1ccc(Cl)cc1)CN1CCC(O)(c2ccc(Cl)c(C(F)(F)F)c2)CC1 | 4.7 | 17.9 (≈ 38.6 µM) | 3.8 (≈ 8.18 µM) | 
9 | O[C@@H](COc1ccc(Cl)cc1)CN1CCC(O)(c2ccc(Cl)cc2)CC1 |  |  | 25 (≈ 63.1 µM) | 
10 | O[C@@H](COc1ccc(C(F)(F)F)cc1)CN1CCC(O)(c2ccc(Cl)c(C(F)(F)F)c2)CC1 | 3.5 | 18.3 (≈ 36.8 µM) | 5.2 (≈ 10.4 µM) | 
11 | O[C@@H](COc1ccc(Cl)cc1)CN1CCC(O)(c2ccc(Cl)c(C(F)(F)F)c2)CC1 | 13.3 | 18.2 (≈ 39.2 µM) | 1.4 (≈ 3.02 µM) | Toxic
12 | O[C@@H](COc1ccc(Cl)cc1)CN1CCC(O)(c2cccc(C(F)(F)F)c2)CC1 |  |  | 25 (≈ 58.2 µM) | 
13 | OC(COc1ccc(Cl)cc1)CN1CCC(O)(c2ccc(Cl)c(C(F)(F)F)c2)CC1 (racemic) | 11.9 | 17.9 (≈ 38.6 µM) | 1.5 (≈ 3.23 µM) | 
14 | O[C@H](COc1ccc(C(F)(F)F)cc1)CN1CCC(O)(c2ccc(Cl)c(C(F)(F)F)c2)CC1 | 11 | 18.7 (≈ 37.6 µM) | 1.7 (≈ 3.41 µM) | 
15 | O[C@H](COc1ccc(OC(F)(F)F)cc1)CN1CCC(O)(c2ccc(Cl)c(C(F)(F)F)c2)CC1 | 2.4 | 17.6 (≈ 34.3 µM) | 7.3 (≈ 14.2 µM) | 
16 | OC(COc1ccccc1)CN1CCC(O)(c2ccc(Cl)c(C(F)(F)F)c2)CC1 (racemic) | 1.9 | 19.5 (≈ 45.4 µM) | 10.4 (≈ 24.2 µM) | 
17 | O[C@@H](COc1ccc(F)cc1)CN1CCC(O)(c2ccc(Cl)c(C(F)(F)F)c2)CC1 | 2 | 20.8 (≈ 46.4 µM) | 10.4 (≈ 23.2 µM) | 
18 | O[C@@H](COc1ccc(Cl)c(Cl)c1)CN1CCC(O)(c2ccc(Cl)c(C(F)(F)F)c2)CC1 | 5.8 | 18 (≈ 36.1 µM) | 3.1 (≈ 6.22 µM) | 
19 | O[C@@H](COc1ccc(Cl)cc1)CN1CC=C(c2ccc(Cl)cc2)CC1 |  |  | > 200 | 
20 | O[C@@H](COc1ccc(Cl)cc1)CN1CCC(O)(c2ccccc2)CC1 |  |  | 100 (≈ 276 µM) | 
21 | O[C@@H](COc1ccc(OC(F)(F)F)cc1)CN1CCC(O)(c2ccc(Cl)c(C(F)(F)F)c2)CC1 | 4.9 | 17.7 (≈ 34.4 µM) | 3.6 (≈ 7.01 µM) | 
22 | O[C@H](COc1ccc(F)cc1)CN1CCC(O)(c2ccc(Cl)c(C(F)(F)F)c2)CC1 | 6.6 | 25.8 (≈ 57.6 µM) | 3.9 (≈ 8.71 µM) | 
23 | O[C@H](COc1ccc(Cl)c(Cl)c1)CN1CCC(O)(c2ccc(Cl)c(C(F)(F)F)c2)CC1 | 2.6 | 18.7 (≈ 37.5 µM) | 7.3 (≈ 14.6 µM) | 
